Assay: Toxicity liver stage against HepG2, at 10uM
Assay type: cell-based
Design: test concentration 10 uM, cell line HepG2-A16-CD81EGFP
Settings: human, HepG2-A16-CD81EGFP cells; read-out: INHIBITION
How it was run: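 Uninfected HepG2-A16-CD81EGFP cells, 3 × 10^3 per well, 1536-well, plated on prespotted compound at 10 μM final, parasite-free screening media added to match infected plates; puromycin 10 μM positive, DMSO 0.5% negative; run in parallel with 48 h PbLuc assay at 37 °C, 5% CO2; viability by CellTiter-Glo luminescence, normalized to controls.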

Row | SMILES | cytotoxicity at 10 µM
1 | Cc1ccc(S(=O)(=O)Nc2ccc(C)c(C(=O)O)c2)s1 | -1.51%
2 | CN(Cc1ccc(OCC(=O)N2CCOCC2)cc1)S(C)(=O)=O | 4.64%
3 | O=C(CNCCn1cccn1)NCC1(c2ccccc2)CC1 | 3.15%
4 | O=C(CCc1ccccc1)NCC1CCN(Cc2ccccc2)CC1 | -6.29%
5 | COc1ccc(Nc2nc3c(C)nn(C)c3c(=O)n2C)cc1 | -0.103%
6 | CCc1ncc(CNCc2cccnc2N(C)C)cn1 | -2.62%
7 | Cc1ncc2c(c1-c1noc(-c3cscn3)n1)CCNC2 | -3.37%
8 | Cn1cnc2c1C(C(=O)N1CCOCC1)N(C(=O)c1ccccc1)CC2 (centres undefined) | -0.388%
9 | CC(C)(CN1CCC(Cc2ccc(C(=O)O)cc2)C1)N1CCOCC1 (centres undefined) | 2.17%
10 | CC(C)NC(=O)[C@@H]1C[C@H]2OCC[C@H]2N(Cc2ccc3ccccc3n2)C1 | -66.8%
11 | CCCc1nc(C)c(C(=O)NS(=O)(=O)c2ccc(C#N)cc2)s1 | -12%
12 | NCC1(c2cccc(C(F)(F)F)c2)CCOCC1 | -11.1%
13 | Cc1nc(CN2C(=O)CCC23CCN(c2ncccc2C)CC3)cs1 | -2.07%
14 | Cn1cc(-c2ccnc(NCC3CCCCO3)n2)cn1 (centres undefined) | -131%
15 | Cc1nc(-c2nnc[nH]2)sc1C(=O)N(Cc1cccnc1)C1CC1 | -5.79%
16 | COc1cc(C(=O)NS(=O)(=O)c2cc(Cl)sc2Cl)ccc1OC(F)F | -13.9%
17 | COc1cc(CN2CCC3(CC(Nc4ccncn4)C3)C2)cc(OC)c1 (centres undefined) | -9.27%
18 | Cn1cc(C(=O)N[C@@H]2CN(Cc3ccoc3)[C@@H]3CCCO[C@@H]32)cn1 | -104%
19 | c1ccc2c(c1)CC(CNCc1ccncc1)(N1CCCCC1)C2 | -7.72%
20 | c1ccc(N2CCCC3(COCCN(c4nccs4)C3)C2)nc1 (centres undefined) | -8.89%
21 | Cc1nc(C(=O)N2CCN(c3ncccn3)[C@@H]3CS(=O)(=O)C[C@@H]32)cs1 | 6.12%
22 | Cc1cc(C(=O)NCc2ccc(N3CCCC(C(N)=O)C3)cc2)on1 (centres undefined) | -9.56%

Row | SMILES | cytotoxicity at 10 µM
23 | O=C(CN1CCCC1Cn1cncn1)Nc1nncs1 (centres undefined) | 5.05%
24 | CN1C(=O)[C@@H]2CC[C@H]1CN(C(=O)Nc1ccccc1C(F)(F)F)C2 | -2.53%
25 | N#Cc1cccc(OCc2ccoc2C(=O)N2CCCCCC2)c1 | 9.91%
26 | Cn1cc(CN2C[C@H]3CCC[C@@]3(COCC3CC3)C2)cn1 | -97.8%
27 | CCc1nnsc1-c1nc(C(C)C)nn1-c1ccc2c(c1)OCO2 | -9.69%
28 | COCCN1CCC2(CCN(Cc3cccs3)CC2)C1=O | 1.22%
29 | NC(=O)CN1CCCN(C(=O)Cc2ccc(Br)cc2)CC1 | -6.58%
30 | CS(=O)(=O)N1CCN(c2ccc3ccc(C(=O)NC4CC4)cn23)CC1 | -0.39%
31 | O=C(NCc1ccccc1Cn1cncn1)C1CC1 | -11.3%
32 | CCn1cc(-c2cc(-c3cc(CN(C)C)cs3)nc(N)c2C#N)c(C)n1 | 0.184%
33 | CCN(C(=O)c1cccc2c1OCO2)c1ccccc1 | 0.944%
34 | Cc1nonc1C1CCCN1Cc1ccc(C(=O)Nc2nccs2)cc1 (centres undefined) | 76.7%
35 | Cc1nc(CO[C@H]2CN(Cc3cccs3)[C@@H]3COC[C@H]23)cs1 | -2.19%
36 | Cc1nc(CN2CCCC(NCc3c(C)nc4sccn34)C2)no1 (centres undefined) | 6.21%
37 | CCc1noc(CN(C)C(=O)COc2cc(Cl)cc(Cl)c2)n1 | -0.966%
38 | CN1CC(c2cc(O)nc(NCc3cccc(F)c3)n2)CC1=O (centres undefined) | 1.96%
39 | Cc1nnc(NCCC(=O)N(C)Cc2ccccc2)c(C#N)c1C | -1.04%
40 | CN(C(=O)c1ccccc1N(C)S(C)(=O)=O)c1ccc(C(C)(C)C)cc1 | 5.17%
41 | NC(=O)N1C[C@H]2CN(Cc3nccs3)C[C@H]2C1 | 2.6%
42 | c1ncn(CC2CN(Cc3csc(C4CCCC4)n3)CCO2)n1 (centres undefined) | -8.55%
43 | CN1C(=O)[C@H](OC(N)=O)[C@@H](C(=O)Nc2ccccc2)C12CCNCC2 | 2.73%
44 | CCCNC(=O)Cn1nc(C(C)C)c2cnn(C(C)(C)C)c2c1=O | -20%

Row | SMILES | cytotoxicity at 10 µM
45 | CCC[C@@H]1CN(c2ncnc3ccsc23)C[C@H]1NS(C)(=O)=O | 3.73%
46 | CCn1cnnc1C1CCN(C(=O)c2cnn(C(C)(C)C)c2)CC1 | 4.78%
47 | N#Cc1ccc(N2CCC(c3nc(C(F)(F)F)c[nH]3)CC2)nc1 | -7.09%
48 | CCC1=NN2C(=N)/C(=C/c3cccc(Cl)c3)C(=O)N=C2S1 | -11.8%
49 | Fc1cccc(CN2CCC[C@@H](Cn3nnc(-c4ccccn4)n3)C2)c1 | 3.33%
50 | Cc1nc(C)c(C(=O)N2CCCC(c3cnccn3)C2)s1 (centres undefined) | -20.6%
51 | Cc1cccc(C)c1NC(=O)NCC1CCCN(C2CCOCC2)C1 (centres undefined) | -5.95%
52 | CNC(=O)C1CCCCN1C(=O)c1csc(-c2ccc(C)o2)n1 (centres undefined) | 7.55%
53 | CCN1CCN(C[C@@H]2CN(c3ncccc3Cl)C[C@@H]2CO)CC1 | -4.81%
54 | OCc1n[nH]c(-c2ccc(F)cc2)n1 | -4.64%
55 | CCCNC(=O)c1cc2c(s1)CCN2C(=O)c1ccccc1 | 7.31%
56 | Cc1cccnc1CNCC1(O)CCCN(Cc2ccc(F)cc2)C1=O (centres undefined) | -12.3%
57 | Fc1ccc(OC2CCN(CCn3cncn3)CC2)cc1 | -5.92%
58 | COC(=O)[C@@H](NC(=O)Nc1ccc(C(C)=O)cc1)C(C)C | 10.1%
59 | CNc1cc(C2CCCN(C(=O)c3ccc(=O)[nH]n3)C2)ccn1 (centres undefined) | -11.8%
60 | CNC(=O)C(C)(C)N1CCC[C@H]1C(=O)NCCN(C)C | 2.2%
61 | CCN1CC(CN(C)Cc2nc(-c3ccoc3)oc2C)CC1=O (centres undefined) | -5.13%
62 | COCCCN(Cc1ccncc1)C(=O)C1COc2ccccc2C1 (centres undefined) | 11.5%
63 | COc1ncccc1CN1CCc2[nH]nc(C(=O)N3CCCC3C)c2C1 (centres undefined) | -4.4%
64 | c1cnc(N2C[C@H]3CCN(c4cccnc4)C[C@H]3C2)nc1 | -14.7%
65 | CCOCCN1C[C@@H]2CCCO[C@@H]2[C@H](NC(=O)c2cnoc2C)C1 | -119%
66 | Cc1ccccc1C(=O)NCCCN1CCc2ccccc2C1 | -16.5%

Row | SMILES | cytotoxicity at 10 µM
67 | Cc1cc(C)n(Cc2cccc(C(=O)N3CCOCC3(C)C)c2)n1 | -3.51%
68 | Cc1ccc2c(n1)N(CCn1cccn1)CCN(C1CCOCC1)C2 | -2.83%
69 | Cn1cc(CN2C[C@@H]3CCCO[C@@H]3[C@H](NC(=O)CC3CC3)C2)cn1 | -0.00726%
70 | Cn1cc(Br)cc(NC(=O)CC(C)(C)C)c1=O | 5.82%
71 | O=C([C@H]1C[C@@H]2CCN(C3CCOCC3)C[C@@H]2O1)N1CCOCC1 | -2.56%
72 | CC(C)OCCC(=O)Nc1cc(C(=O)N(C)C(C)C)ccc1Cl | -3.79%
73 | COc1cc(C)ccc1OCCC(=O)N1CCCC(n2cncn2)C1 (centres undefined) | -2.69%
74 | CCN(CC1CCOC1)C(=O)c1cc(F)ccc1N1CCN(C)CC1 (centres undefined) | -7.68%
75 | Cn1cnnc1CNC(=O)Nc1cc(C(F)(F)F)c[nH]c1=O | -3.2%
76 | COCC(=O)N1CCN(C)C(=O)C(Cc2ccccc2-c2cccs2)C1 (centres undefined) | -3.73%
77 | CC(C)NC(=O)CN(C1CC1)C(C)C1CC1 (centres undefined) | -1.6%
78 | O=C(c1ccoc1)N1CC[C@H]2[C@H]1CCN2S(=O)(=O)C1CC1 | -139%
79 | CC(=O)Nc1nc(-c2ccc(C)c(C)c2)c[nH]1 | -19.3%
80 | Cc1ccc(C(=O)O)cc1-c1cccc2c1CCNC2 | 7.56%
81 | CCC(CC(=O)NS(=O)(=O)C(C)C)c1ccccc1 (centres undefined) | -49.1%
82 | CN(C)CCn1ccc(NC(=O)NC(C)(C)c2nccs2)n1 | 3.92%
83 | CC(=O)c1c(F)cccc1N1CCC(CS(N)(=O)=O)CC1 | -7.79%
84 | CC(O)CN1CCC(CN(C)CCC(=O)NC2CCCC2)CC1 (centres undefined) | -0.663%
85 | Cc1noc(C)c1C(=O)N1CC[C@H]2C[C@@H](c3ccncn3)O[C@@H]2C1 | -2.16%
86 | CC(O)CN(CC(=O)NC(=O)NCC(F)(F)F)c1ccccc1 (centres undefined) | 1.15%
87 | O=C(c1cccnc1)N(Cc1ccncc1)C1CC1 | 8.32%
88 | CCC(=O)N(C)CC(=O)Nc1ccc(Br)cn1 | 7.48%

Row | SMILES | cytotoxicity at 10 µM
89 | CCN1CCN(C(=O)CCn2cccc2)CC1 | 7.66%
90 | c1ccc(C(CNc2ncccn2)N2CCOCC2)nc1 (centres undefined) | -47.5%
91 | Cc1noc(C)c1CN(C)C(=O)NC(C)Cc1ccco1 (centres undefined) | 11.3%
92 | CC(Cn1cncn1)NCc1ccc2nonc2c1 (centres undefined) | 3.05%
93 | CS(=O)(=O)NC(=O)c1cnc2c(cnn2C2CCCC2)c1 | 8.18%
94 | CN1CCN(Cc2cnc3n2CCN(CCc2ccccc2)C3)CC1 | -6.98%
95 | CCc1nc(CNC2CCCCNC2=O)cs1 (centres undefined) | 8.74%
96 | Cc1c(Cl)cc(C(=O)NCCc2ncnn2C)cc1Cl | 6.07%
97 | COC(C)(C)CNC(=O)N(C)Cc1nc(-c2ccccc2)c[nH]1 | 8.07%
98 | CC(c1ccncn1)N(C)Cc1cc2cc3c(cc2[nH]c1=O)OCO3 (centres undefined) | 9.83%
99 | CC(=O)N1CC(=O)N(c2ccccc2)CC12CCN(Cc1ccsc1)C2 (centres undefined) | 13.4%
100 | Cn1c(=O)[nH]c(=O)n2c(CC(=O)Nc3ccccc3)cnc12 | 5.81%
101 | COC(=O)C1CCN(C(=O)CN2CCN(c3cccc(C)c3)CC2)CC1 | -17.5%
102 | Cc1noc(C)c1CN1CCN(Cc2ccncc2)c2ncccc2C1 | 5.51%
103 | CCOc1ccc(C(C)Nc2ncnc3c2CCNC3)cc1OCC (centres undefined) | -8.81%
104 | O=C(C1CC1)N1CCCC(C2=Nc3ccccc3S(=O)(=O)N2)C1 (centres undefined) | -1.45%
105 | c1cc(-c2noc(-c3cc(C4CC4)on3)n2)cc(N2CCCCC2)n1 | 4.64%
106 | COc1cccc(OCCc2nc3c(cc2C(N)=O)CCC3)c1 | 7.32%
107 | O=C1[C@H]2CN(c3ncc(F)cn3)C[C@H]2CN1CC1CC1 | 6.19%
108 | Cc1noc(C)c1CN1CC[C@@H]2O[C@H](COCC3CC3)CC[C@@H]21 | 5.65%
109 | CSc1ccc(NCc2csc(C)n2)cc1F | -6.54%

Source: ChEMBL document CHEMBL4513216, “Probing the Open Global Health Chemical Diversity Library for Multistage-Active Starting Points for Next-Generation Antimalarials” (ACS Infect Dis, 2020)
